EP2 mod: modulates human prostaglandin E2 receptor EP2 signaling; EP2-expressing cells, cAMP HTRF FRET, PGE2 co-stimulation; induction, % at 25 µM; actives 0.83% (n = 260,000);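 active = compounds whose cAMP rise, as percent of the full-agonist control response, exceeds 60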;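 note: rat C6 glioma line stably carrying human EP2 under a CMV promoter; the protocol text gives 20 µM as final concentration; 100% = response of wells given 1 µM PGE2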
NPY-Y2 antag: antagonists of human neuropeptide Y receptor Y2; P49146; NPY-Y2 expressing cells, antagonist mode; inhibition, % at 2.7 µM; actives 0.99% (n = 140,000);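 note: 0% = vehicle with agonist challenge and 100% = reference antagonist with challenge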
EP2 antag: blocks the human prostaglandin E2 receptor EP2 | C6 glioma cells expressing human EP2, cAMP TR-FRET; cells stimulated with saturating PGE2 | inhibition, % at 25 µM | actives 0.52% (n = 260,000);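 active = percent inhibition above 40 after rounding to a whole number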;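 note: rat C6 glioma host cells with rolipram phosphodiesterase inhibitor present; the protocol text gives 20 µM as final concentration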
NPY2 pot ag: potentiators or agonists of human neuropeptide Y receptor Y2; P49146; AID 1359; activation, % at 3.6 µM; actives 0.45% (n = 220,000); cells expressing NPY-Y2, potentiator/agonist read-out; in the data active = activation above about 27%;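 note: cells stimulated with NPY near EC25 plus isoproterenol at EC100; 0% = vehicle plus submaximal agonist and 100% = vehicle plus saturating agonist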
NPY-Y1 PAM-ag: human NPY-Y1 potentiation or agonism, primary screen. P25929. NPY-Y1 expressing cells, potentiator/agonist activation. activation, % at 3.6 µM. actives 0.37% (n = 220,000). AID 1304; in the data active = activation above about 33%, passing the limit was not always enough;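 note: cells stimulated with NPY at EC10 then isoproterenol at EC100; 0% = low agonist plus stimulus and 100% = saturating agonist plus stimulus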
Target sequence (P25929 whole entry, looked up): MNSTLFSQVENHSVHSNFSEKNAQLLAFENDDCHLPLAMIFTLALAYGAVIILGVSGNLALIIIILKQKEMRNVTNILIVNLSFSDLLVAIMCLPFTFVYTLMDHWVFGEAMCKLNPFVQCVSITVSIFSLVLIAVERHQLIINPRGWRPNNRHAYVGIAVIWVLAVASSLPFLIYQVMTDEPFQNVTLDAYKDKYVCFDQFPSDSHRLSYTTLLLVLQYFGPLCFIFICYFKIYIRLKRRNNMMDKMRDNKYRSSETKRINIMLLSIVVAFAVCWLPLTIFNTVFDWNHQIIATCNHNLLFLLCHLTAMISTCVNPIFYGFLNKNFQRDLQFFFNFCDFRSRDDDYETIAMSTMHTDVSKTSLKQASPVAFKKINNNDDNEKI
NPY-Y1 antag: blocks the human neuropeptide Y Y1 receptor. P25929. HEK293-CNG Y1 cells, membrane potential fluorescence; NPY at EC95, then isoproterenol. inhibition, % at 3.6 µM. actives 1% (n = 200,000). AID 1040;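 active = inhibition above the campaign mean inhibition of all tested compounds plus 3 SD, cut at about 20% in these data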;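 note: 0% = DMSO wells given NPY plus isoproterenol and 100% = isoproterenol alone without NPY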
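material = HEK293 cells with Y1 receptor plus CNG channel | also added = NPY 25 nM then isoproterenol 1 µM plus Ro 20-1724 25 µM | schedule = dye 3 h, compound 60 min room temperature, stimulation 45 min | measured by = membrane potential fluorescence | benchmarks = high control isoproterenol alone, low control NPY with isoproterenol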
NPY-Y1 ant conf: human NPY-Y1 antagonism, confirmation. inhibition, % at 3.6 µM. HEK293-CNG NPY-Y1, membrane potential fluorescence, cAMP; NPY challenge against isoproterenol-raised cAMP. AID 1254. shares compounds with NPY-Y1 antag. actives 21% (n = 1,200); in the data active = inhibition above about 20%;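 note: 0% = vehicle with agonist plus stimulus and 100% = stimulus alone without agonist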
NPY2 antag ctr: antagonizes human NPY-Y2, counter-screen to NPY-Y1 antagonists. actives 28% (n = 1,200). shares compounds with NPY-Y1 antag. HEK293 NPY-Y2 CNG membrane potential fluorescence, antagonism; cells given NPY, then isoproterenol. inhibition, % at 3.6 µM;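 note: 0% = DMSO with agonist challenge and 100% = reference antagonist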
Active calls of the source: *; · = no result shown; ! = a repeat was not active. This is a sample that favours compounds with a hit; in the whole collection about 2.8% have one here. Cut-off read from the data, not from the text of the source, unless noted: active = inhibition above about 17%; inactive = the rest.

SMILES	EP2 mod	NPY-Y2 antag	EP2 antag	NPY2 pot ag	NPY-Y1 PAM-ag	NPY-Y1 antag	NPY-Y1 ant conf	NPY2 antag ctr
CCCCCCCCCCOC(=O)C[N+](C)(C)C/C=C(/C)Cl	-4	15	6	-3	-1	23*	11	12
COc1ccccc1-c1cc(C(=O)N2CCCc3ccccc32)no1	22	·	0	-12	-10	7	·	·
COc1ccc(CNCC(O)(c2ccc(F)cc2)c2ccc(F)cc2)cc1	-1	·	6	-4	1	32*	10	11
O=C(CSc1nc2ccccc2n1CC(=O)N1CCCC1)Nc1ccc(F)cc1	-17	·	10	·	·	·	·	·
CCc1ncc(C(=O)c2ccc(OC)cc2)n1C	7	-2	4	0	-14	29*	0	0
O=[N+]([O-])c1ccc(C2CCCC/C2=N\OCc2cccc(F)c2)c([N+](=O)[O-])c1 (configuration not stated)	6	0	·	-12	-37	31*	11	11
CCN(CC)c1ccc2c(c1)OC(N)=C(C#N)C2c1cccnc1 (configuration not stated)	28	6	13	-12	-11	27*	6	15
O=C1CCc2cc(S(=O)(=O)NCC3CCCN(Cc4ccccc4)C3)ccc2N1 (configuration not stated)	-78	·	4	·	·	·	·	·
Cc1ccc(C(C(=O)Nc2ccc3c(c2)OCO3)N(C)C(=O)Cc2c[nH]c3ccccc23)cc1 (configuration not stated)	5	1	7	4	12	35*	-1	-5
O=C(O)c1cc(/C=C/c2ccc(N3CCOCC3)cc2)nc2ccccc12	-44	·	8	17	-4	8	·	·
O=C(c1cnn2c(C(F)(F)F)cc(-c3ccco3)nc12)N1CCc2ccccc2C1	-2	11	11	-18	-49	21*	10	7
CCOC(=O)CSc1nc(-c2ccccc2)nc2ccc(F)cc12	55	13	5	-16	-13	23*	10	10
COc1ccc2c(c1)C(C)=CC(C)(C)N2C(=O)CSc1nnc(-c2ccc(C)cc2)o1	56	16	0	-36	-46	23*	12	11
CCC(Sc1ncnc2sc(C)c(C)c12)C(=O)OC (configuration not stated)	18	6	16	-19	4	26*	9	10
COc1ccc(-c2cc(-c3n[nH]c(=S)n3-c3cc(OC)ccc3OC)[nH]n2)cc1	21	5	8	-36	-70	27*	23*	44*
N=c1n(Cc2ccccc2Cl)c2ccccc2n1CC(O)c1ccco1 (configuration not stated)	-31	·	6	-7	6	28*	15	25*
CCOc1ccc(CNC(=O)c2ccc(Sc3ccc(Cl)cc3)c(NC(C)=O)c2)cc1	-23	16	8	-35	-70	41*	24*	20*
O=C(/C=C/c1ccc(Cl)cc1)NCCSc1ccccc1	-53	5	·	-19	-39	29*	20*	43*
O=C(c1ccccn1)N(Cc1cccs1)C1(C(=O)NC2CCCCC2)CCCCC1	2	·	4	-11	8	44*	15	7
NS(=O)(=O)c1ccc(NC(=O)c2ccc(-c3ccc(Cl)cc3Cl)o2)cc1	-34	·	7	·	·	·	·	·
O=C(NC1CCCCCCC1)C1c2ccccc2C(=O)N1Cc1ccco1 (configuration not stated)	19	13	11	-28	6	11	·	·
S=C(Nc1cccnc1)Nc1ccccc1Br	12	·	8	-6	-4	3	·	·
Cc1oc(-c2ccccc2)nc1C(=O)Nc1nccs1	7	5	9	0	-3	2	·	·
CC(C)(Sc1cc(C(C)(C)C)c(O)c(C(C)(C)C)c1)Sc1cc(C(C)(C)C)c(O)c(C(C)(C)C)c1	-5	-1	12	14	6	-1	·	·
CC(C)(C)NC(=O)c1oc2ccccc2c1COc1ccccc1	58	13	0	-7	-47	28*	26*	14
SMILES	EP2 mod	NPY-Y2 antag	EP2 antag	NPY2 pot ag	NPY-Y1 PAM-ag	NPY-Y1 antag	NPY-Y1 ant conf	NPY2 antag ctr
Cc1c(N2C(=O)CSC2=S)c(=O)n(-c2ccccc2)n1C	-2	·	2	0	2	26*	0	2
CCCn1cnc2scc(-c3ccccc3)c2c1=O	-14	·	11	·	·	·	·	·
Cc1nnc(SCc2nnc(-c3cccs3)o2)n1Cc1ccccc1	-18	·	5	16	-3	-3	·	·
COC(=O)c1[nH]c2ccccc2c1NC(=O)CN1CCN(C/C=C/c2ccccc2)CC1	-52	5	1	7	-25	2	·	·
CCCOc1ccc(-c2nc(OC)c3ccccc3n2)cc1	-20	3	3	3	-37	20*	12	18*
COc1ccc(C(=O)N2CCCC(c3ccnc4ncnn34)C2)cc1Cn1cccn1 (configuration not stated)	-29	·	·	·	·	·	·	·
CC(Oc1ccc(F)cc1)C(=O)Nc1ccc2ccccc2c1 (configuration not stated)	-6	16	10	-2	-21	41*	14	11
COCCNC(=O)Cn1nc2c3c4c(sc3nc(C)n2c1=O)CC(C)CC4 (configuration not stated)	-30	·	·	·	·	·	·	·
CCCC(=O)Nc1nc(-c2ccc3c(c2)CCN3C(=O)C2CC2)cs1	11	·	16	·	·	·	·	·
Cc1ccc(C(=O)Oc2ccc(-c3nccc(-c4ccccn4)n3)cc2)cc1	40	-2	9	3	3	3	·	·
O=C(C[n+]1cc(-c2ccccc2)n2c1CCCCC2)c1ccc(Br)cc1	-15	·	3	-9	-9	42*	22*	19*
CCOc1ccccc1NC(=O)c1ccccc1-c1nc(-c2ccccc2OC)no1	44	16	6	-73	-74	43*	24*	23*
CC1(C)N=C(SCC(=O)Nc2ccc(Cl)cc2Cl)C(c2ccccc2)=N1	11	4	11	-12	-33	5	·	·
CS(=O)(=O)c1nc(-c2ccco2)cc(C(F)(F)F)n1	33	8	3	-6	-57	24*	11	46*
c1csc(-c2nn3c(C4COc5ccccc5O4)nnc3s2)c1 (configuration not stated)	28	2	9	-15	-26	24*	7	7

Source: PubChem (several laboratories)
